ChEMBL document CHEMBL1133106, “Synthesis and evaluation of peptidomimetics as selective inhibitors and active site probes of nitric oxide synthases” (J Med Chem, 2000)
Non-standard residues stand in square brackets, D forms with d. Residues, ends and D or L forms follow the SMILES beside them. *: point of attachment. Arg(NO2) = N=C(NCCC[C@H](N)C(=O)O)N[N+](=O)[O-]; NMeDab = CN[C@@H](CCN)C(=O)O; Orn = NCCC[C@H](N)C(=O)O; Dab = NCC[C@H](N)C(=O)O; Cbz = O=C(OCc1ccccc1)*; OtBu = CC(C)(C)O*

Tests used:
Nitric oxide synthase 3 = biological target: T1, Nitric oxide synthase 3 (Bos taurus, UniProt P29473)
T1 sequence (P29473 whole entry): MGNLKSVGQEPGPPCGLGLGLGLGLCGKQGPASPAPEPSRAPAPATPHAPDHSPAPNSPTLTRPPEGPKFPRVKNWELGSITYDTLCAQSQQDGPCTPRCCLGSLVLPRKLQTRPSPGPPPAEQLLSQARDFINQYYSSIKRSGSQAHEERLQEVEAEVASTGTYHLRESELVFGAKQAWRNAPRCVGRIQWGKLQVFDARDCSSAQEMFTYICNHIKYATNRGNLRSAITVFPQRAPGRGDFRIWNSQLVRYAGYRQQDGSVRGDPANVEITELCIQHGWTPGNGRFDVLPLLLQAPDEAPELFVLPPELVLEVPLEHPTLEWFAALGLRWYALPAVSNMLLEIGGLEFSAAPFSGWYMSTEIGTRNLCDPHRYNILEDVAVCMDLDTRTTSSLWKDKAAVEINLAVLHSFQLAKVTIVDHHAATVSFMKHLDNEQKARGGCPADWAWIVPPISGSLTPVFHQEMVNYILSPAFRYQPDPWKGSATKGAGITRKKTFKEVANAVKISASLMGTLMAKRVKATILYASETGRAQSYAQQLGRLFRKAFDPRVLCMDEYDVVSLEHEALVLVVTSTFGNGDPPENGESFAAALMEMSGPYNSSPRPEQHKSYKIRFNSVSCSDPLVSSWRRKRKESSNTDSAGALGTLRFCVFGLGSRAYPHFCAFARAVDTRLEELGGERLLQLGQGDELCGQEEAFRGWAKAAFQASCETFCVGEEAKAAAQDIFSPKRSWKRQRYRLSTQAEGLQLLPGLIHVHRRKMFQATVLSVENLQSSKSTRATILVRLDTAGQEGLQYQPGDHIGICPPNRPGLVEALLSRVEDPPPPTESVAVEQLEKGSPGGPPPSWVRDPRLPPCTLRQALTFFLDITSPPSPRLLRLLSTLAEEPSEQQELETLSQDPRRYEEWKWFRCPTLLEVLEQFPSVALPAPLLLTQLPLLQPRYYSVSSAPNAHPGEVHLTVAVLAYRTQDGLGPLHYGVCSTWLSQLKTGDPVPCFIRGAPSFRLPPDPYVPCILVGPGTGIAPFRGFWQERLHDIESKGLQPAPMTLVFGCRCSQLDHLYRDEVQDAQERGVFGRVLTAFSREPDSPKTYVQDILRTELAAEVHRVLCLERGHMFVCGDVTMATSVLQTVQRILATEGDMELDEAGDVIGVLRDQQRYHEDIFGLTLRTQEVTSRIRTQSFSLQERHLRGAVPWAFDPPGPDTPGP

[1] = biological target: T2, Nitric oxide synthase, inducible (Mus musculus, UniProt P29477)
T2 sequence (P29477 whole entry): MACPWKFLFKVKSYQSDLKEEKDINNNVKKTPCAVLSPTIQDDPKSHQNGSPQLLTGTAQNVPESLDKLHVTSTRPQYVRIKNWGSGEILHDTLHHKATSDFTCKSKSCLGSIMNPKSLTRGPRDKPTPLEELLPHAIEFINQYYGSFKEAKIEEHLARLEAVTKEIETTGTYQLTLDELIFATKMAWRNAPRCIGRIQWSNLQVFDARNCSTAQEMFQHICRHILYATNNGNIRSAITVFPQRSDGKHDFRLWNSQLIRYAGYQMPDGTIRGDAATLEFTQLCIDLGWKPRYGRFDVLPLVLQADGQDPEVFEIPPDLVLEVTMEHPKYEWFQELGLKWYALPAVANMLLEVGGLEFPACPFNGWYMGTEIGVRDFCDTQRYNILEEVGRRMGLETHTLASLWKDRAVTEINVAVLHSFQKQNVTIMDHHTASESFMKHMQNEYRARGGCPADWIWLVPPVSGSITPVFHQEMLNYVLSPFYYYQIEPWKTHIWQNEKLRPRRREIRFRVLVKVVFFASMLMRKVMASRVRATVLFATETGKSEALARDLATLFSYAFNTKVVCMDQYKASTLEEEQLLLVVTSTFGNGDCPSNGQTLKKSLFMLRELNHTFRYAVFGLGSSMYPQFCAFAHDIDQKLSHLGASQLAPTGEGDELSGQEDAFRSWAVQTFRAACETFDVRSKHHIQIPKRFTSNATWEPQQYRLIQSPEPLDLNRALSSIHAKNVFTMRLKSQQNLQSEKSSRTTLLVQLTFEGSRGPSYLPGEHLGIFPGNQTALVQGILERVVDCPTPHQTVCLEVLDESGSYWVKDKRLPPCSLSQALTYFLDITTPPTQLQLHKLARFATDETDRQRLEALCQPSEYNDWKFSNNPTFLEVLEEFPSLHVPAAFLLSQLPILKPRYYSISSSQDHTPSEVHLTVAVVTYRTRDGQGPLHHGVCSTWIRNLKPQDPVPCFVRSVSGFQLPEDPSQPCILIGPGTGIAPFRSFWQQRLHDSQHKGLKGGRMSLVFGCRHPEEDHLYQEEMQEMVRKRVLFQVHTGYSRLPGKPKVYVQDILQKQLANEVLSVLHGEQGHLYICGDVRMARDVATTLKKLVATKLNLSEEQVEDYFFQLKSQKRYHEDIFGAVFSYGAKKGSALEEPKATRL

[2] = Ratio of binding affinity of eNOS to nNOS
Summary of the method: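 Ratio of apparent Ki values (eNOS Ki over nNOS Ki). Recombinant bovine eNOS and nNOS were isolated from E. coli expression. NO formation was followed by the hemoglobin capture assay with 10 µM L-arginine and at least three inhibitor concentrations.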

[3] = Binding affinity against bovine brain nNOS (neuronal).

Structure (SMILES)	Ki (Nitric oxide synthase 3) [µM]	Ki [1] [µM]	Ratio [2]	Ki [3] [µM]
N=C(NCCC[C@H](N)C(=O)N[C@@H](CCN)C(=O)O)N[N+](=O)[O-] (H-[Arg(NO2)]-[Dab]-OH)	98	1210		
NCC[C@H](NC(=O)[C@@H](N)CCC/N=C(\N)N[N+](=O)[O-])C(=O)O (H-[Arg(NO2)]-[Dab]-OH)			3.5	
NCC[C@H](NC(=O)[C@H](CCC/N=C(\N)N[N+](=O)[O-])NC(=O)OCc1ccccc1)C(N)=O (Cbz-[Arg(NO2)]-[Dab]-NH2)			16	
CC(=O)N[C@@H](CCC/N=C(\N)N[N+](=O)[O-])C(=O)N[C@@H](CCN)C(N)=O (Ac-[Arg(NO2)]-[Dab]-NH2)			9	
NCCCNC(=O)[C@@H](N)CCC/N=C(\N)N[N+](=O)[O-]			163	
N=C(NCCC[C@H](N)C(=O)NCCCCN)N[N+](=O)[O-]	70	108		
N=C(NCCC[C@H](N)C(=O)NCCCN)N[N+](=O)[O-]	213	118		
NCCCCNC(=O)[C@@H](N)CCC/N=C(\N)N[N+](=O)[O-]			200	
NCCCC[C@H](NC(=O)[C@@H](N)CCC/N=C(\N)N[N+](=O)[O-])C(N)=O (H-[Arg(NO2)]-Lys-NH2)				0.45
NCCC[C@H](NC(=O)[C@@H](N)CCC/N=C(/N)N[N+](=O)[O-])C(N)=O (H-[Arg(NO2)]-[Orn]-NH2)				0.33
COC(=O)[C@H](CCN)NC(=O)[C@@H](N)CCC/N=C(\N)N[N+](=O)[O-] (H-[Arg(NO2)]-[Dab]-OMe)			798	
NCCCN(CC(N)=O)C(=O)[C@@H](N)CCC/N=C(\N)N[N+](=O)[O-]			3.5	
NCCN(CC(N)=O)C(=O)[C@@H](N)CCC/N=C(\N)N[N+](=O)[O-]			3	
CN(C(=O)[C@@H](N)CCC/N=C(\N)N[N+](=O)[O-])[C@@H](CCN)C(N)=O			40	
CC(C)(C)OC(=O)[C@H](CCN)NC(=O)[C@@H](N)CCC/N=C(\N)N[N+](=O)[O-] (H-[Arg(NO2)]-[Dab]-OtBu)			28	
COC(=O)[C@H](CCN)NC(=O)[C@@H](N)CCCNC(=N)N[N+](=O)[O-] (H-[Arg(NO2)]-[Dab]-OMe)	463	27		
CC(=O)N[C@@H](CCCNC(=N)N[N+](=O)[O-])C(=O)N[C@@H](CCN)C(N)=O (Ac-[Arg(NO2)]-[Dab]-NH2)	263	2600		
CN(C(=O)[C@@H](N)CCC/N=C(\N)N[N+](=O)[O-])[C@@H](CCCN)C(N)=O	623	1300	135	
CN(C(=O)[C@@H](N)CCCNC(=N)N[N+](=O)[O-])[C@@H](CCN)C(N)=O (H-[Arg(NO2)]-[NMeDab]-NH2)	95	340		
NCCCCN(CC(N)=O)C(=O)[C@@H](N)CCC/N=C(\N)N[N+](=O)[O-]	197	1100	4	
N=C(NCCC[C@H](N)C(=O)N(CCCN)CC(N)=O)N[N+](=O)[O-]	108	1000		
NCCNC(=O)[C@@H](N)CCC/N=C(\N)N[N+](=O)[O-]			368	
CC(C)(C)OC(=O)[C@H](CCN)NC(=O)[C@@H](N)CCCNC(=N)N[N+](=O)[O-] (H-[Arg(NO2)]-[Dab]-OtBu)	288	413		
N=C(NCCC[C@H](NC(=O)OCc1ccccc1)C(=O)N[C@@H](CCN)C(N)=O)N[N+](=O)[O-] (Cbz-[Arg(NO2)]-[Dab]-NH2)	827	1600		
N=C(NCCC[C@H](N)C(=O)N(CCN)CC(N)=O)N[N+](=O)[O-]	55.5	760		
CN(C(=O)[C@@H](N)CCC/N=C(\N)N[N+](=O)[O-])[C@@H](CCCCN)C(N)=O	631	1900	86	
N=C(NCCC[C@H](N)C(=O)NCCN)N[N+](=O)[O-]	199	100		
